PMI act satM6P = increases human PMI activity with near-saturating mannose 6-phosphate; P34949; coupled PMI enzyme assay, resazurin fluorescence, 20 min; stronger effect = higher value; 1 = untreated enzyme, 0 = substrate-free blank; activation factor at 20 µM; actives 0.34% (n = 190,000); AID 1216;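 active = activation factor of 2 or more at 20 µM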
Target sequence (P34949 whole entry, looked up): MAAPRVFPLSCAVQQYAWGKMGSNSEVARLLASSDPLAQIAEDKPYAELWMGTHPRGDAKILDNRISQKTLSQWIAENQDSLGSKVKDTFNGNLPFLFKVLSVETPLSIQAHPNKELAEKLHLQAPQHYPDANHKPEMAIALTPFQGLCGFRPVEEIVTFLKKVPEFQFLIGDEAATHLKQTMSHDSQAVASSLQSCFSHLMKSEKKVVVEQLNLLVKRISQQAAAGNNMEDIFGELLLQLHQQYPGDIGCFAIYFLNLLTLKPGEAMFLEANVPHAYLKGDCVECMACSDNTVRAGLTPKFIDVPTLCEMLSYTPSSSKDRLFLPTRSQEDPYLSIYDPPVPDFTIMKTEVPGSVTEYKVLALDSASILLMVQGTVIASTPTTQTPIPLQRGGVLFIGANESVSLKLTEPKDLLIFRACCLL
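Test system: human PMI in coupled enzyme assay; Input: PMI at 15 ng/mL final; Medium: HEPES buffer, pH 7.4; Schedule: 20 min incubation at room temperature; Technique: resorufin fluorescence at Ex 544/Em 590 nm; Compound: 20 µM single dose; Probe or stimulus: Near-saturating mannose-6-phosphate, 1.0 mM.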
PMI activator = increases human mannose-6-phosphate isomerase activity. P34949. activation factor at 20 µM. purified human PMI, coupled resazurin fluorescence, 20 min; stronger effect = higher value; 1 = vehicle control, 0 substrate-free wells. AID 1214. actives 0.005% (n = 190,000);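 active = activation factor of 2 or more at 20 µM, relative to plate controls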
WT yeast gro inh = growth inhibition of WT yeast, mitochondrial fusion screen; inhibition, % at 10 µM; AID 1362; mitochondrial fusion phenotypic screen, WT strain; actives 2.1% (n = 190,000); in the data active = inhibition above about 58%; tested in S. cerevisiae
Lmaj promast = Leishmania major promastigote growth inhibition. Leishmania major promastigotes, resazurin fluorescence viability. inhibition, % at 10 µM. actives 9% (n = 200,000). AID 1063; in the data active = inhibition above about 50%;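 note: promastigotes grown with compound for 44 hours at 28 °C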
Diaphorase act = counter-screen for diaphorase-based assays: diaphorase activators and chemical reducers | activation factor at 20 µM | Diaphorase/resazurin coupled assay, resorufin fluorescence, 16 min; stronger effect = higher value; 1 = vehicle wells, 0 = NADH-free wells | actives 0.005% (n = 190,000) | AID 1229;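 active = diaphorase activity raised at least twofold by the compound at 20 µM; inactive = activation factor below 2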
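Assay system: bacterial diaphorase enzyme (C. kluyveri) / Input: enzyme 0.07 U/mL final / Medium: 50 mM HEPES pH 7.4 with 4.542 mM MgCl2, 0.005% Tween 20 / Doses: single compound dose of 20 µM, 1% DMSO final / Incubation: 16 min enzyme reaction, ambient temperature / Signal: fluorescence, excitation 544 nm and emission 590 nm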
Large screens that a line does not name were inactive. The list is not random: actives were taken first. Their share in the collection is about 10%.

Cc1cc(C)nc(NN=C(c2ccccc2)c2ccccc2)n1	none
Oc1ccc(Cl)cc1/C=C/c1ccc2cccc(O)c2n1	WT yeast gro inh 71.3, Lmaj promast 88.6
O=[N+]([O-])c1cccc(-c2nnc(C34CC5CC(CC(C5)C3)C4)o2)c1	none
O=C(c1cccs1)N1CCN(Cc2cccc([N+](=O)[O-])c2)CC1	none
CCOC(=O)/C=C(/C)N1N=C(c2ccc(OC)cc2)CC1c1cccc([N+](=O)[O-])c1 (centres undefined)	PMI act satM6P 2.3
O=C(Nc1ccc([N+](=O)[O-])cc1)C1CC1(c1ccccc1)c1ccccc1 (centres undefined)	none
CCN(CC)S(=O)(=O)c1cc(Br)ccc1OC	none
CCCCC(=O)Nc1cc(Cl)ccc1C(=O)O	none
Cc1ccccc1C(=O)NNC(=O)Nc1ccccc1	none
CC1CCC/C(=N/Nc2nc3ccccc3s2)C1 (centres undefined)	Lmaj promast 51.6
COc1ccc2nc(NC(=O)c3cnccn3)sc2c1	none
Clc1ccc(OCCCCCN2CCCC2)c(Br)c1	Lmaj promast 98
Cc1ccc(C2(c3noc(CN4CCC(c5ccncc5)CC4)n3)CCCC2)cc1	Lmaj promast 51
Cn1c(NCc2c(O)ccc3ccccc23)nc2ccccc21	Lmaj promast 100
Cc1noc(/C=C/c2ccco2)c1S(=O)(=O)N1CCC(C(=O)N2CCc3ccccc3C2)CC1	Lmaj promast 73
CC(C)CNC(=O)c1oc2ccccc2c1COc1ccccc1	WT yeast gro inh 63
CCNc1nc(OC)nc(SCC(=O)Nc2ccccc2)n1	none
COc1ccc(N2CCN(C3CC(=O)N(Cc4ccccc4)C3=O)CC2)cc1 (centres undefined)	none
O=C(CN1C(=O)/C(=C2\SC(=S)N(C3CCS(=O)(=O)C3)C2=O)c2ccccc21)Nc1ccccc1 (centres undefined)	Lmaj promast 91.3
CCn1cc([N+](=O)[O-])c(C(=O)N2N=C(c3ccc4ccccc4c3)CC2c2cc(Br)ccc2O)n1 (centres undefined)	Lmaj promast 100
CN=C(Nc1ccc(C(=O)OC)s1)c1ccc(Cl)cc1	none
CCOCCCNCc1ccc(Cl)cc1	Lmaj promast 69
O=C(Nc1ccnc(-c2cccnc2)n1)c1cccc(Cl)c1Cl	none
COc1ccc(/C=C(\C#N)C(=O)OCC(=O)NC2CC2)cc1	none
CCOC(=O)c1oc2ccc(S(=O)(=O)n3nc(-c4ccc(C)cc4)cc3N)cc2c1C	Lmaj promast 91
CN1C(=O)C(CC(=O)NCC2CCCCC2)SC1=Nc1ccccc1 (centres undefined)	none
C=CCn1c(C)cc(-c2csc(NC)n2)c1C	Lmaj promast 96.1
Cc1c(C(=O)NC(C)C)c(-c2ccccc2)nn1-c1ccccc1	none
Nc1nc(NCCCN2CCOCC2)nc(Nc2ccc(F)cc2)c1[N+](=O)[O-]	Lmaj promast 52
COc1ccccc1NC(=O)CN1CCN(C2c3ccccc3-c3ccccc32)CC1	Lmaj promast 58
OC(COc1ccc2cc(Br)ccc2c1)CN1CCOCC1 (centres undefined)	Lmaj promast 59.8
COCC(C)NC(=O)/C(=C/c1ccccc1)c1ccccc1 (centres undefined)	none
COc1ccccc1OCC(=O)Nc1ccc(-c2nnc(-c3ccco3)o2)cc1	none (no result: PMI act satM6P, PMI activator, Diaphorase act)
CCOc1cc(/C=N/NC(=O)c2cccs2)ccc1OC(=O)N1CCOCC1	none
Cc1ccc2oc(Nc3nc(-c4ccccc4)cc(=O)[nH]3)nc2c1	Lmaj promast 98
O=C(Nc1cccc(O)c1)c1cc(-c2ccco2)on1	none
CC(=O)N=Cc1c(C)c(C#N)c(=O)n(C)c1O	none
COc1ccc(CCN=C(N)NS(=O)(=O)c2ccc(F)cc2)cc1	none
CN(C(=O)COC(=O)CNC(=O)c1sc2ccccc2c1Cl)c1ccccc1	none
CCc1cccc2c(C(=O)CN3C(=O)NC(C)(c4cccc5ccccc45)C3=O)c[nH]c12 (centres undefined)	Lmaj promast 62.9
Cc1ccc(S(=O)(=O)N2CCOCC2)cc1NC(=O)COC(=O)c1ccc(OCc2c(C)noc2C)cc1	Lmaj promast 76
O=C(c1ccc(F)cc1)N(NC(=O)C(O)(c1ccccc1)c1ccccc1)c1ccccc1	Lmaj promast 66
COc1cc2nc(N3CCN(C(=O)c4ccco4)CC3)nc(N)c2cc1OC	Lmaj promast 100
Cn1c(O)c(C2=c3ccccc3=NC2=O)[nH]c1=S	none
CSc1cccc(NC(=S)N(CCCN2CCCC2)Cc2cccn2Cc2ccc(Cl)cc2)c1	WT yeast gro inh 74, Lmaj promast 101
O=c1oc2ccccc2c(O)c1/C=C1\C=Nc2ccccc21	Lmaj promast 100.4
CCN1CCN(CCNC(=O)c2ccc3c(c2)N(Cc2ccc(F)cc2)C(=O)/C(=C/c2ccccc2)S3)CC1	WT yeast gro inh 85.8, Lmaj promast 100.6
CCCCCCn1nc(C(=O)Nc2nc3c(s2)CCCC3)c2ccccc2c1=O	Lmaj promast 50
Cc1cc(Br)ccc1OCCN1CC(C)OC(C)C1 (centres undefined)	none
COc1ccc(C2=NC(=O)/C(=C\c3cc(OC)c(OC)c(OC)c3)O2)cc1	none
O=C(NCc1ccco1)c1cc(-c2ccc(F)cc2)on1	none
O=C1C2C3CCC(C3)C2C(=O)N1Cc1ccccc1 (centres undefined)	Lmaj promast 57
Cc1ccccc1Nc1nc(-c2sc(NC(=O)c3ccco3)nc2C)cs1	none
O=C(CN1CCN(c2ccccn2)CC1)N(c1ccccc1)c1ccc2ccccc2c1	WT yeast gro inh 62.6, Lmaj promast 97.1
Cn1cnnc1Sc1ccc(C(=O)NCCC23CC4CC(CC(C4)C2)C3)cc1[N+](=O)[O-]	Lmaj promast 51
COc1cc(OC)nc(Oc2ccccc2C(=O)Oc2ccc(F)cc2Cl)n1	WT yeast gro inh 69
CCC(C)(C)n1nnnc1C(c1cc2ccc(OC)cc2[nH]c1=O)N1CCc2ccccc2C1 (centres undefined)	Lmaj promast 100
CCCCN(CCCC)CCNC(=O)Cc1nc2c(c(=O)[nH]c(=O)n2C)n1C	WT yeast gro inh 67.1
CC(C)c1ccc(CN2CC(C(=O)Nc3ccccc3)CC2=O)cc1 (centres undefined)	Lmaj promast 62.3
CCCCNC(=O)CCC(=O)NNc1nc2ccccc2c2nc(-c3ccccc3)nn12	none
CN(CCNC(=O)c1cc2c(=O)n(C)c3ccccc3c2n1C)Cc1ccccc1	Lmaj promast 69
CCOC(=O)c1c(-n2cccc2)sc2c1CCCC2=O	none
CN(C)c1ccc(N=c2sc3ccccc3n2C)cc1	Lmaj promast 98
O=C(c1ccc(S(=O)(=O)NCc2ccco2)cc1)N1CCN(Cc2ccc3c(c2)OCO3)CC1	Lmaj promast 88
CC(C)CCn1c(=O)c2ccccc2c2ccccc2c1=O	WT yeast gro inh 59.2
CCc1ccc(C(=O)Nc2ccc(OC)c(S(=O)(=O)N3CCOCC3)c2)cc1	none
Cc1cc(N)n2ncc(-c3ccccc3)c2n1	none

Source: PubChem
